Reference: ChEMBL document CHEMBL2417469, “Synthesis of novel analogs of 2-pyrazoline obtained from [(7-chloroquinolin-4-yl)amino]chalcones and hydrazine as potential antitumor and antimalarial agents” (Eur J Med Chem, 2013)

Assays:
Format in all cases: functional
[1] = system: T47D; test: Cytotoxicity against human T47D cells after 48 hrs by SRB assay
In short: (§1)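 NCI 60-cell screen. Cells grew 24 h (37 °C, 5% CO2) before compound was added. Compounds were in DMSO and diluted in medium with gentamicin, then tested at five levels (100, 10, 1.0, 0.1, 0.01 µM) with 48 h continuous exposure. Adherent cells were fixed with TCA (10% final) and stained with 0.4% SRB, absorbance read at 515 nm. A time-zero plate was included. LC50 is the concentration giving 50% loss of protein relative to time zero.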

[2] = system: NCI/ADR-RES; test: Cytotoxicity against human NCI/ADR-RES cells after 48 hrs by SRB assay
In short: (§2)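 NCI 60-cell-line screen. Cells preincubated 24 h at 37 °C, 5% CO2; time-zero plates TCA-fixed. Compounds dissolved in DMSO and tested at five concentrations (100, 10, 1.0, 0.1, 0.01 µM) for 48 h continuous exposure. Adherent cells fixed with cold TCA (10% final), then SRB stained; absorbance at 515 nm. GI50, TGI and LC50 calculated from growth relative to time-zero and untreated controls.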

[3] = system: ACHN; test: Cytotoxicity against human ACHN cells after 48 hrs by SRB assay; in short: as §2
[4] = system: PC-3; test: Cytotoxicity against human PC3 cells after 48 hrs by SRB assay; conditions: PC-3, 48 h; in short: as §2
[5] = system: SK-MEL-28; test: Cytotoxicity against human SK-MEL-28 cells after 48 hrs by SRB assay; conditions: SK-MEL-28, 48 h; in short: as §2
[6] = system: HCT-15; test: Cytotoxicity against human HCT15 cells after 48 hrs by SRB assay; conditions: HCT-15, 48 h; in short: as §2
[7] = system: MDA-MB-435; test: Cytotoxicity against human MDA-MB-435 cells after 48 hrs by SRB assay; conditions: MDA-MB-435, 48 h; in short: as §2
[8] = system: CCRF-CEM; test: Cytotoxicity against human CCRF-CEM cells after 48 hrs by SRB assay; in short: as §2
[9] = system: NCI-H460; test: Cytotoxicity against human NCI-H460 cells after 48 hrs by SRB assay; conditions: NCI-H460, 48 h; in short: as §2
[10] = system: SN12C; test: Cytotoxicity against human SN12C cells after 48 hrs by SRB assay; in short: as §2
[11] = system: SR; test: Cytotoxicity against human SR cells after 48 hrs by SRB assay; in short: as §1
[12] = system: A549; test: Cytotoxicity against human A549/ATCC cells after 48 hrs by SRB assay; conditions: A549, 48 h; in short: as §2
[13] = system: HCT-116; test: Cytotoxicity against human HCT116 cells after 48 hrs by SRB assay; conditions: HCT-116, 48 h; in short: as §2
[14] = system: UACC-62; test: Cytotoxicity against human UACC62 cells after 48 hrs by SRB assay; conditions: UACC-62, 48 h; in short: as §1
[15] = system: MDA-MB-468; test: Cytotoxicity against human MDA-MB-468 cells after 48 hrs by SRB assay; conditions: MDA-MB-468, 48 h; in short: as §2
[16] = system: RPMI-8226; test: Cytotoxicity against human RPMI8226 cells after 48 hrs by SRB assay; conditions: RPMI-8226, 48 h; in short: as §2
[17] = system: BT-549; test: Cytotoxicity against human BT549 cells after 48 hrs by SRB assay; conditions: BT-549, 48 h; in short: as §2
[18] = system: HL-60(TB); test: Cytotoxicity against human HL-60(TB) cells after 48 hrs by SRB assay; conditions: HL-60, 48 h; in short: as §2
[19] = system: MCF7; test: Cytotoxicity against human MCF7 cells after 48 hrs by SRB assay; conditions: MCF7, 48 h; in short: as §2
[20] = system: KM12; test: Cytotoxicity against human KM12 cells after 48 hrs by SRB assay; conditions: KM12, 48 h; in short: as §2
[21] = system: CAKI-1; test: Cytotoxicity against human Caki1 cells after 48 hrs by SRB assay; conditions: CAKI-1, 48 h; in short: as §2
[22] = system: OVCAR-8; test: Cytotoxicity against human OVCAR8 cells after 48 hrs by SRB assay; conditions: OVCAR-8, 48 h; in short: as §2
[23] = system: Malme-3M; test: Cytotoxicity against human MALME-3M cells after 48 hrs by SRB assay; in short: as §2
[24] = system: HOP-92; test: Cytotoxicity against human HOP92 cells after 48 hrs by SRB assay; conditions: HOP-92, 48 h; in short: as §2
[25] = system: NCI-H23; test: Cytotoxicity against human NCI-H23 cells after 48 hrs by SRB assay; conditions: NCI-H23, 48 h; in short: as §2
[26] = system: M14; test: Cytotoxicity against human M14 cells after 48 hrs by SRB assay; conditions: M14, 48 h; in short: as §2
[27] = system: SK-OV-3; test: Cytotoxicity against human SKOV3 cells after 48 hrs by SRB assay; conditions: SK-OV-3, 48 h; in short: as §2
[28] = system: COLO 205; test: Cytotoxicity against human COLO205 cells after 48 hrs by SRB assay; conditions: COLO 205, 48 h; in short: as §2
[29] = system: LOX IMVI; test: Cytotoxicity against human LOXIMVI cells after 48 hrs by SRB assay; in short: as §2
[30] = system: HT-29; test: Cytotoxicity against human HT-29 cells after 48 hrs by SRB assay; conditions: HT-29, 48 h; in short: as §2
[31] = system: 786-0; test: Cytotoxicity against human 786-0 cells after 48 hrs by SRB assay; conditions: 786-0, 48 h; in short: as §2
[32] = system: SK-MEL-5; test: Cytotoxicity against human SK-MEL-5 cells after 48 hrs by SRB assay; conditions: SK-MEL-5, 48 h; in short: as §2
[33] = system: HOP-62; test: Cytotoxicity against human HOP62 cells after 48 hrs by SRB assay; conditions: HOP-62, 48 h; in short: as §2
[34] = system: Hs-578T; test: Cytotoxicity against human Hs578T cells after 48 hrs by SRB assay; in short: as §2
[35] = system: OVCAR-3; test: Cytotoxicity against human OVCAR3 cells after 48 hrs by SRB assay; conditions: OVCAR-3, 48 h; in short: as §2
[36] = read-out: LC50 (the source's name)

## O=CN1N=C(c2ccc(Nc3ccnc4cc(Cl)ccc34)cc2)CC1c1ccccc1 (stereo not given)
[1]
  GI50: 2.18 µM
  LC50 (concentration giving 50% cell kill relative to time zero): > 100 µM
[2]
  GI50: 2.69 µM
[2]; [36]
  CC50: > 100 µM
[3]
  GI50: 4.21 µM
[3]; [36]
  CC50: > 100 µM
[4]
  GI50: 4.76 µM
  LC50: > 100 µM
[5]
  GI50: 8.35 µM
[5]; [36]
  CC50: > 100 µM
[6]
  GI50: 2.54 µM
  LC50 (concentration killing 50% of cells relative to time zero): > 100 µM
[7]
  GI50: 1.59 µM
  LC50: > 100 µM
[8]
  GI50: 2.51 µM
  LC50 (concentration killing 50% of cells relative to time zero): > 100 µM
[9]
  GI50: 3.96 µM
  LC50: > 100 µM
[10]
  GI50: 3.8 µM
  LC50 (50% net cell kill relative to time zero): > 100 µM
[11]
  GI50: 1.77 µM
  LC50: > 100 µM
[12]
  GI50: 4.05 µM
[12]; [36]
  CC50: > 100 µM
[13]
  GI50: 3.58 µM
  LC50: > 100 µM
[14]
  GI50: 1.55 µM
[14]; [36]
  CC50: 17.4 µM
[15]
  GI50: 0.98 µM
  LC50: 10 µM
[16]
  GI50: 2.55 µM
  LC50 (concentration killing 50% of cells): > 100 µM
[17]
  GI50: 3.81 µM
  LC50 (50% net cell kill vs time zero): 53.8 µM
[18]
  GI50: 2.66 µM
[18]; [36]
  CC50: 72.5 µM
[19]
  GI50: 3.42 µM
[19]; [36]
  CC50: > 100 µM
[20]
  GI50: 3.41 µM
  LC50 (concentration killing 50% of cells): > 100 µM
[21]
  GI50: 3.82 µM
  LC50: > 100 µM
[22]
  GI50: 4.53 µM
  LC50 (50% net cell kill): > 100 µM
[23]
  GI50: 4.21 µM
  LC50: > 100 µM
[24]
  GI50: 4.28 µM
  LC50 (concentration killing 50% of cells): > 100 µM
[25]
  GI50: 3.64 µM
[25]; [36]
  CC50: > 100 µM
[26]
  GI50: 4.12 µM
[26]; [36]
  CC50: > 100 µM
[27]
  GI50: 11.3 µM
  LC50 (concentration killing 50% of cells): > 100 µM
[28]
  GI50: 2.21 µM
  LC50: > 100 µM
[29]
  GI50: 1.61 µM
  LC50: 6.88 µM
[30]
  GI50: 3.21 µM
  LC50: > 100 µM
[31]
  GI50: 3.36 µM
  LC50: 98.4 µM
[32]
  GI50: 1.38 µM
  LC50 (concentration killing 50% of cells present at time zero): 11.2 µM
[33]
  GI50: 5.26 µM
  LC50 (50% lethal concentration): > 100 µM
[34]
  GI50: 3.77 µM
  LC50 (50% net cell kill): > 100 µM
[35]
  GI50: 2.78 µM
  LC50: 43.2 µM
